From PubChem
The list is not random: actives were taken first. Their share in the collection is about 0.58%.
OXTR potentiate – human OXTR potentiation; P30559; CHO-OTR cells, Fluo-8 calcium fluorescence, potentiator mode; 0% = oxytocin EC15, 100% = EC100; activation, % at 3 µM; 0.061% of 320,000 active;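 active means activation above that plate's cutoff, the mean activation of tested compounds plus 3 SD, cut at about 6.6% in these data, passing the limit was not always enough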;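 further: 100% uses oxytocin at 75 nM as the full agonist control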
Target sequence (P30559 whole entry, looked up): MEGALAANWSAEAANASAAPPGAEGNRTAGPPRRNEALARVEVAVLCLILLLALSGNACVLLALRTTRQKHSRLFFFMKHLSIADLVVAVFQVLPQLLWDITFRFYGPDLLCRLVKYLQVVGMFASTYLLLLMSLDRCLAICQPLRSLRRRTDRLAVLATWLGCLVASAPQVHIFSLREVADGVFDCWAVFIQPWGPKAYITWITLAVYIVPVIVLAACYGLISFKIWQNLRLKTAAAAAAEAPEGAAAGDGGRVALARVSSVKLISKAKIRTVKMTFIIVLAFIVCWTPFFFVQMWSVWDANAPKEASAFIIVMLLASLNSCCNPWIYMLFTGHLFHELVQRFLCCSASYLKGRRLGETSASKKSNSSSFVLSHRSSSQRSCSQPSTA
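Assay system: CHO-OTR cells, human receptor / Also added: oxytocin at about EC15, sub-maximal agonist stimulus / Dosing: single dose, 3.0 µM nominal final compound concentration / Incubation: 6 min pre-incubation, 100 s read / Technique: Fluo-8 calcium dye fluorescence / Read-out: % activation vs EC15 and EC100 oxytocin / Benchmarks: EC15 oxytocin low, 75 nM oxytocin high / Replicates: singlicate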
TRPML3 agonist – human mucolipin-3 channel agonism. Q8TDD5. 0.29% of 220,000 active. activation, % at 3 µM. HEK293 TRPML3-YFP, Fluo-8 calcium fluorescence; 100% = the carbachol control signal;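 active means activation above its plate's cutoff, the mean activation of the plate's test wells plus 3 SD, cut at about 12% in these data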;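 further: 0% = DMSO only wells and 100% = carbachol wells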
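Material: TRPML3-YFP stable HEK293 cells | Dosing: One concentration, 3 µM nominal, 0.3% DMSO | Timing: 125 s total fluorescence read per well | Technique: Fluo-8 calcium dye fluorescence, ex 470-495, em 515-575 nm | Measure: Percent activation from peak-to-basal fluorescence ratio, scaled between DMSO and carbachol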
TRPN1 ag – activates the zebrafish TRPN1 channel; HEK293 zebrafish TRPN1-YFP, Fluo-8 calcium fluorescence; 100% = response to 87 µM carbachol; activation, % at 3 µM; 0.18% of 220,000 active; AID 1424;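 active means activation above its plate's cutoff, the mean activation of test wells on that plate plus 3 SD, cut at about 19% in these data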;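 further: 0% = DMSO alone and 100% = 87 µM carbachol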
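System: zebrafish TRPN1-YFP in HEK293 cells / Dosing: 3 µM single point / Timing: dye loading 1 h at 37 °C, then 30 min room temperature / Signal: Fluo-8 calcium fluorescence, excitation 470-495 nm, emission 515-575 nm / Read-out basis: percent activation from peak over basal fluorescence ratio, control-normalized / Control set: high carbachol 87 µM, low DMSO alone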
V1aR counter – activates human V1a receptor in oxytocin agonist counter-screen. activation, % at 3 µM. 0.25% of 320,000 active. P37288. CHO-V1R cells, Fluo-8 calcium fluorescence, agonist mode; 0% DMSO, 100% 3 nM vasopressin. AID 2797;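 active means activation above the mean activation of all tested compounds plus 3 SD, per screening run, cut at about 20% in these data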;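 further: signal is peak over basal fluorescence ratio across a 100 second FLIPR read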
Target sequence (P37288 whole entry, looked up): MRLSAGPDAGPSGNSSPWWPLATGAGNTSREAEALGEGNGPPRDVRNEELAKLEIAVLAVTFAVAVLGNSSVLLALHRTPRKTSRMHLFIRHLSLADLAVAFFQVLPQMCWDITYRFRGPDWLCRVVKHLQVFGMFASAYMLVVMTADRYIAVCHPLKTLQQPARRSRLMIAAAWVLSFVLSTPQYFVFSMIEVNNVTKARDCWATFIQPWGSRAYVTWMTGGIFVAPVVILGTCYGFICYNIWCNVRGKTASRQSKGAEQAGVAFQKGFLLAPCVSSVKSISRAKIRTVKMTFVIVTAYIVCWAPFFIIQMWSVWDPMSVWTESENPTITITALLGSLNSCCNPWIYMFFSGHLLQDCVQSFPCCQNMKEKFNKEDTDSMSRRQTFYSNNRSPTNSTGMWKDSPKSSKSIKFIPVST
OXTR agonist – agonists of human oxytocin receptor. P30559. CHO-OTR cells, Fluo-8 calcium fluorescence; normalized: DMSO 0%, oxytocin 100%. activation, % at 3 µM. 0.32% of 320,000 active. AID 2435;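 active means activation above the mean of all tested compounds plus 3 SD, cutoff set per screening run, cut at about 20% in these data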;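 further: peak over basal fluorescence ratio from a 100 s FLIPR kinetic read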
OXTR agonist cf – human OXTR agonism, confirmation. shares compounds with OXTR agonist. 20% of 390 active. CHO-OTR cells, Fluo-8 calcium fluorescence, agonist. activation, % at 3 µM. AID 434963;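 active means mean activation above about 20% derived from the earlier single-dose screen, limit read from the data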;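 further: peak over minimum fluorescence ratio per well during a 100 second FLIPR read; 0% = DMSO alone and 100% = oxytocin high control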
V1R ag counter 3x – V1R agonism in triplicate, counter-screen for OXTR agonists | shares compounds with OXTR agonist | CHO-V1R cells, Fluo-8 calcium fluorescence, agonist | activation, % at 3 µM | 10% of 390 active | AID 434991;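 active means mean activation over triplicate exceeds the hit threshold set in the earlier primary screen, cut at about 20% in these data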;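 further: peak over basal fluorescence ratio within a 100 second read; 0% = DMSO alone and 100% = 3 nM vasopressin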
OXTR pot confirm – human OXTR potentiation, confirmation; shares compounds with OXTR potentiate; CHO-OTR cells, Fluo-8 calcium fluorescence; scaled from low-dose to maximal oxytocin; activation, % at 3 µM; 180 tested, under 10 active; AID 434985;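 active means mean percent activation over triplicates above a cutoff set from solvent-only control plates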;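 further: compounds tested in the presence of an EC15 dose of oxytocin; 0% = EC15 oxytocin with DMSO and 100% = EC100 oxytocin with DMSO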
* = called active by the depositor; · = no result shown.

SMILES	OXTR potentiate	TRPML3 agonist	TRPN1 ag	V1aR counter	OXTR agonist	OXTR agonist cf	V1R ag counter 3x	others
CC(=O)N1CCN(c2ccc(NC(=O)c3ccc(Cl)c([N+](=O)[O-])c3)cc2)CC1	-11.0	·	·	7.7	1.4	·	·
c1ccc(COc2ccc(OCCCNC3CCCC3)cc2)cc1	-16.3	2.0	1.2	12.6	21.4*	12.8	2.2
CCC1CCCCN1C(=S)NC1CCCCC1 (stereo not drawn)	4.8	0.2	-1.2	-0.7	-0.7	·	·
CC(Oc1cccc(Cl)c1)C(=O)Nc1ccc(S(=O)(=O)N(C)C2CCN(C)CC2)cc1 (stereo not drawn)	-11.9	·	·	15.1	22.1*	19.2	14.2
Cc1ccc(NS(=O)(=O)c2ccc(C(=O)NCC(c3ccco3)N3CCCCC3)cc2)cc1 (stereo not drawn)	-17.1	·	·	15.8	24.3*	23.6*	12.3
CCN(CC)CCN1C(=O)C(=O)/C(=C(/O)c2ccc(S(=O)(=O)N3CCOCC3)cc2)C1c1ccc(C(C)(C)C)cc1 (stereo not drawn)	-0.8	·	·	0.0	0.4	·	·
OC(c1cc(C(F)(F)F)nc2c(Cl)cc(Cl)cc12)C1CCCCN1 (stereo not drawn)	-15.0	2.5	2.0	8.9	23.1*	9.4	4.6
CCOC(=O)c1sc(NC(=O)Nc2ccc(Cl)cc2)cc1C	-22.5	4.3	17.8	13.9	20.1*	11.0	10.8
Cc1cc(-c2ccccc2C(=O)O)on1	-13.5	0.6	0.0	0.3	0.5	·	·
CC(C)(C)N(NC(=O)Nc1ccc(Cl)c(Cl)c1)C(=O)c1ccccc1	-26.6	3.3	8.2	8.3	20.4*	10.0	10.5
Nc1nc2ccccc2n1CCOc1ccc(Br)cc1	-14.8	·	·	7.4	21.4*	1.2	0.1
CNc1c([N+](=O)[O-])cnn1-c1ccc(C)cc1	-1.3	0.9	0.1	0.1	-0.3	·	·
COc1cc(C(=O)NC(C)CCn2cccn2)ccc1OC1CCN(C(C)=O)CC1 (stereo not drawn)	-1.2	·	·	1.1	0.2	·	·
Cc1ccccc1-c1cc(C(=O)Nc2sc(C(=O)OC(C)C)c(C)c2C#N)c2ccccc2n1	-10.8	2.1	1.9	12.6	21.1*	14.2	12.7
Cc1cccn2cc(CNC(=O)C3CCCCC3)nc12	-1.0	1.1	-0.1	-0.3	0.1	·	·
N=c1n(CC(=O)c2ccc(Br)s2)c2ccccc2n1Cc1ccccc1	-22.9	2.4	2.3	19.0	23.1*	21.9*	12.9
CCSc1nsc(NC(=O)Nc2cccc(F)c2)n1	-26.4	·	·	15.7	19.8*	12.4	13.2
Cc1ccc(Cl)cc1N1CCN(C(=O)C2CCN(S(=O)(=O)c3c(C)nn(C)c3C)CC2)CC1	-12.0	0.8	4.5	16.3	21.5*	12.1	10.6
Cc1nn(CC(=O)NCCCN2CCCC2)c(=O)c2nn(-c3ccccc3)c(C)c12	-6.7	·	·	0.8	-0.4	·	·
O=S(=O)(c1ccc(Cl)nc1)N1CCCc2ccccc21	8.3*	0.1	-1.1	-0.6	-2.2	·	·	OXTR pot confirm=0.7
CCc1c(C)nc2ncnn2c1NCCc1ccc(Cl)cc1	-10.2	2.8	7.7	8.2	11.3	·	·
CCOc1ccc(-n2cnc3scc(-c4ccc(OC)c(OC)c4)c3c2=O)cc1	11.2*	-0.2	-0.5	-1.4	-2.1	·	·	OXTR pot confirm=-3.4
COc1ccc(NC(=O)CNC(=O)C23CC4CC(CC(C4)C2)C3)c(OC)c1	-9.6	·	·	0.6	-0.4	·	·
Cc1ccccc1N1CCN(C(=O)CCN2C(=O)c3ccccc3C2=O)CC1	-4.0	-0.2	-0.1	-1.1	-1.6	·	·
CC(C)(C)OC(=O)C[C@H]1C/C=C\C[C@@H](CC(=O)N(CCO)Cc2ccccc2)C(=O)NC[C@@H](c2ccccc2)OC1=O	-2.4	·	·	-0.3	-1.7	·	·
SMILES	OXTR potentiate	TRPML3 agonist	TRPN1 ag	V1aR counter	OXTR agonist	OXTR agonist cf	V1R ag counter 3x	others
CC(=O)c1c(C)[nH]c(C(=O)Nc2ccc(C)cc2Br)c1C	-11.7	·	·	0.7	-1.8	·	·
COc1ccc(C(=O)NC(C)c2cccnc2)cc1S(=O)(=O)N(C)Cc1ccccc1 (stereo not drawn)	-7.9	·	·	0.8	1.1	·	·
CC1CCN(S(=O)(=O)c2cnc[nH]2)CC1	8.5*	·	·	1.0	-0.2	·	·	OXTR pot confirm=-9.3
CCOC(=O)C1CCN(S(=O)(=O)c2ccc(Cl)s2)CC1	0.7	·	·	2.0	0.9	·	·
COc1ccc(NS(=O)(=O)c2ccc(-n3nnc4ccccc43)c([N+](=O)[O-])c2)cc1	-10.9	1.7	8.2	8.0	23.5*	13.1	8.2
Cc1ccccc1Cn1nnc(C(=O)Nc2cccc(C)c2C)c1N	-7.0	4.8	9.4	17.2	21.9*	22.2*	13.9
Cc1ccc(N2C(=O)c3ccc(C(=O)N4CCN(c5cccc(C)c5C)CC4)cc3C2=O)cc1	2.6	0.7	1.1	-0.1	-0.4	·	·
CC(NCC(O)COc1ccc2ccccc2c1)c1ccccc1 (stereo not drawn)	-17.9	·	·	13.3	21.9*	10.1	7.4
Cc1ccc(S(=O)(=O)c2nnn3c2nc(NCCCN2CCCC2=O)c2ccccc23)cc1C	-8.0	·	·	3.1	0.9	·	·
Cc1ccnc(N/C=C(\C#N)c2nc(-c3cccc(Br)c3)cs2)c1	-8.9	2.2	4.5	19.7	30.9*	127.8*	161.6*
O=C(Nc1ccc(S(=O)(=O)N2CCCCC2)cc1)c1ccc(CN2CCOCC2)cc1	-12.1	5.8	11.7	16.8	20.1*	6.7	8.8
O=C1/C(=C/c2ccccc2)N=C(N2CCOCC2)N1c1cccc(Cl)c1	-10.3	-0.6	-1.8	6.8	25.7*	9.6	6.9
COc1ccc(S(=O)(=O)N2CCCN(CCC(=O)Nc3cccc(C(F)(F)F)c3)CC2)cc1	-11.8	2.3	3.7	17.0	21.6*	8.0	5.7
O=C(N/N=C/c1cn(-c2ccccc2)nc1-c1ccccc1)c1ccco1	9.9*	-0.6	0.7	-0.9	-1.3	·	·	OXTR pot confirm=-2.5
CN(Cc1nccn1C)C(=O)C1CCC(=O)N(Cc2cccc(C(F)(F)F)c2)C1 (stereo not drawn)	-17.1	·	·	0.1	-1.1	·	·
COc1ccc(OC)c(NC(=O)CCN2CCN(c3ccccc3OC)CC2)c1	-4.3	·	·	1.6	-1.1	·	·
N#C/C(=C(/O)c1ccc(Cl)c([N+](=O)[O-])c1)c1nc2ccccc2[nH]1	-6.3	2.8	9.8	7.5	25.8*	3.9	5.6
